Results from different studies.
Target: RAC-alpha serine/threonine-protein kinase (AKT1, Homo sapiens, UniProt P31749)

CC1=C(C#N)[C@@H](c2ccc3[nH]nc(C)c3c2)C(C#N)=C(c2ccc(Cl)cc2)N1
remaining binding (cell-free assay, competition with immobilised ligand; 1 µM): 100%

N#CCCc1ccc2c(c1)-c1[nH]c3ccc([N+](=O)[O-])cc3c1CC(=O)N2
remaining signal (cell-free assay; 0.5 µM): 111%

Cc1ccc(Nc2nccc(N(C)c3ccc4c(C)n(C)nc4c3)n2)cc1S(N)(=O)=O
inhibition (enzyme activity, inhibitor; 0.3 µM): -7%

O=C1Nc2ccc(Cl)cc2C1=Cc1cc(Cl)c(O)c(Cl)c1
remaining signal (cell-free assay; 0.5 µM): 97.9%

Cc1ccc(C(=O)Nc2ccc(CN3CCN(C)CC3)c(C(F)(F)F)c2)cc1C#Cc1cnc2cccnn12
remaining activity (enzyme activity, inhibitor; 23.5 nM): 65%

Cc1ccc(NC(=O)c2ccc(C)c(C(F)(F)F)c2)cc1C#Cc1nn(C2CCC(O)CC2)c2ncnc(N)c12 (stereo not drawn)
remaining signal (cell-free assay; 10 µM): 101%

CCCS(=O)(=O)Nc1ccc(F)c(C(=O)c2c[nH]c3ncc(-c4ccc(Cl)cc4)cc23)c1F
inhibition (enzyme activity, inhibitor; 1 µM): < 20%

Cc1sc(C(=O)NC2COC2)cc1-n1cc(NC(=O)Nc2c(F)cccc2Cl)cn1
remaining activity (enzyme activity, inhibitor; 10 µM): 105%

O=S(=O)(NCCNC/C=C/c1ccc(Br)cc1)c1cccc2cnccc12
remaining signal (cell-free assay; 0.5 µM): 41.6%

CCc1ccccc1C(=O)Nc1n[nH]c2c(C)c(F)c(C3C(C#N)=C(C)N(C)C(C)=C3C#N)cc12
remaining binding (cell-free assay, competition with immobilised ligand; 1 µM): 75%

Cc1cnc(NC2CCOCC2)nc1-n1cnc(C(=O)NC(CN)c2cc(F)cc(Cl)c2)c1 (stereo not drawn)
remaining activity (enzyme activity, inhibitor, radiometric; 1 µM): 89%

Nc1nc(NC2CCCCC2)sc1C(=O)c1ccccc1
remaining activity (enzyme activity, inhibitor; 10 µM): 85%

CN1CC(Oc2cnc(C#N)cc2-c2ccn3nc(NC(=O)C4CC4)cc3c2)C1
inhibition (enzyme activity, inhibitor; 1 µM): -4%

O=C1CCc2cc(Nc3cc(OC4CCOCC4)c([N+](=O)[O-])cc3Cl)ccc2N1
remaining binding (cell-free assay, competition with immobilised ligand; 1 µM): 98%

Cn1cncc1C1=CN(c2ncnc3[nH]cnc23)CCS1
inhibition (enzyme activity, inhibitor, radiometric; 2 µM): 83.7%

COc1cc(F)ccc1-c1ncnc(Nc2cccc(C[S@](C)(=N)=O)c2)n1
activity vs control (enzyme activity, inhibitor; 10 µM): 108%

CNC(=O)Nc1ccc2c(c1)CC[C@@]21OC(=O)N(CC(=O)N(Cc2ccc(F)cc2)[C@@H](C)C(F)(F)F)C1=O
remaining binding (cell-free assay, competition with immobilised ligand; 1 µM): 91%

Cn1c(=O)n(-c2ccc(C(C)(C)C#N)cc2)c2c3cc(-c4cnc5ccccc5c4)ccc3ncc21
remaining activity (enzyme activity, inhibitor; 10 µM): 126%

CN(C)C1CCN(CC#Cc2nn(C3CCCC3)c3nc(NCc4ccccc4)ncc23)C1 (stereo not drawn)
inhibition (enzyme activity, inhibitor, FRET; 10 µM): 7%

COc1cc(Nc2cnc(C#N)c(O[C@H](C)CN(C)C)n2)ncc1-c1cnn(C)c1
remaining activity (enzyme activity, inhibitor, radiometric; 1 µM): 98%

O=C(CSc1nc2nccnc2c(=O)n1CCc1ccccc1)Nc1nccs1
inhibition (enzyme activity, inhibitor; 10 µM): 4%

Cc1c(NC(=O)c2cc(C(N)=O)nc3cc(F)ccc23)c(C(F)(F)F)nn1Cc1ccc(C#N)cc1
remaining binding (cell-free assay, competition with immobilised ligand; 1 µM): 91%

CNC(=O)c1cc(Oc2ccc(NC(=O)Nc3ccc(Cl)c(C(F)(F)F)c3)cc2)ccn1
inhibition (enzyme activity, inhibitor; 10 µM): -3%

Oc1ccc(-c2nc(-c3ccncc3)c(-c3ccc(F)cc3)[nH]2)cc1
remaining signal (cell-free assay; 0.5 µM): 101%

Cc1ccc(C(=O)NCc2ccsc2)cc1C#Cc1cn(C(C)C)c2ncnc(N)c12
activity vs control (enzyme activity, inhibitor; 1 µM): 94%

CNC(=O)Nc1ccc2c(c1)[C@@]1(CC2)OC(=O)N(CC(=O)N(Cc2ccc(F)cc2)[C@@H](C)C(F)(F)F)C1=O
remaining binding (cell-free assay, competition with immobilised ligand; 1 µM): 77%

CSc1nc(C)c(-c2ccnc(Nc3ccc(N4CCOCC4)cc3)c2)[nH]1
inhibition (enzyme activity, inhibitor; 10 µM): -2.9%

CCS(=O)(=O)c1cc2cc(C[C@@](O)(CC(C)(C)c3ccc(F)cc3C(N)=O)C(F)(F)F)[nH]c2cn1
remaining binding (cell-free assay, competition with immobilised ligand; 1 µM): 86%

CC/C(=N\NC(=O)NCc1cccc(O)c1)c1ccc(O)c(C)c1O
inhibition (enzyme activity, inhibitor; 0.1 µM): 0.1%

O=C(Nc1cnn(-c2csc(C(=O)NC3COC3)c2)c1)Nc1ccccc1Cl
remaining activity (enzyme activity, inhibitor; 5 µM): 95.4%

FC(F)(F)Oc1cccc(-c2cnc3ccc(-c4ccncc4)nn23)c1
activity vs control (enzyme activity, inhibitor, radiometric; 5 µM): 104%

O=C1NC(=O)c2cc(Nc3ccc(F)cc3)c(Nc3ccc(F)cc3)cc21
remaining signal (cell-free assay; 0.5 µM): 94.8%

Cc1c[nH]c2nccc(Oc3c(F)cc(Nc4cc(Cl)nc(N)n4)cc3F)c12
remaining binding (cell-free assay, competition with immobilised ligand; 0.1 µM): 100%

CC(C)(C)c1nc2c(s1)c1nc(N)ncc1c1ccc(NS(=O)(=O)c3c(F)cccc3F)c(F)c12
remaining activity (enzyme activity, inhibitor, radiometric; 1 µM): 88%

COc1cc2ncnc(Nc3ccc(Oc4ccccc4)c(C)c3C)c2cc1OC
inhibition (enzyme activity, inhibitor; 1 µM): 2%

Cn1cnc(Br)c1C1=CN(c2ncnc3[nH]cnc23)CCS1
inhibition (enzyme activity, inhibitor, radiometric; 50 nM): 26.5%
